The record followed here is the RNAGym collection of RNA variant scans (doi:10.1126/science.aae0568).

This sample holds only a part of the variants without activity.

The labels stand for the following.
B1: tRNA (parent)
chain: GUUCCGUUGGCGUAAUGGUAACGCGUCUCCCUCCUAAGGAGAAGACUGCGGGUUCGAGUCCCGUACGGAACG

The variants in the series derive from B1. Nature of the series: yeast fitness relative to wild type (ratio to wild type); higher = fitter; tRNA-Arg(CCU), competitive growth, 37 C, YPD. The method in brief:
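Amplicons of the tRNA-Arg(CCU) gene were sequenced, 100-nucleotide paired-end, from the start population and from each end population of a pooled yeast competition. The competition, in six parallel replicates, lasted 24 hours in YPD at 37°C. Fitness relative to wild type was calculated from changes in genotype frequencies. Genotypes had to have ≥ 100 starting reads, and estimates < 0.5 were set to 0.5.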
On to GUACCGUUGGCGUAAUGGUAACGCGUCUGCCUCCUAAGGAGAAGACUGCAGGUUCGAGUCCCGUACGGAACG [U3A C29G G50A], for which the yeast fitness is at most 0.5.
The result for GUACCGAUGGCGUAAUGGUAACGCGUCUCCCCCCUAAGGAAAAGACUGCGGGUUCGAGUCCCGUACGGAACG [U3A U7A U32C G41A] reads at most 0.5; that for GUACCGUUGGCGUAAUGGUAACGCAUCUCCCUCCUAUGGAGAAGACUGCGGGUUCGAGUCACGUACGGAACG [U3A G25A A37U C61A], at most 0.5; that for GUACCGUUGGCGUAAUGGUAACGCGUCUCCCACCUAAGAAGAAGACUGGGGGUUUGAGUCCCGUACGGAACG [U3A U32A G39A C49G C55U], at most 0.5.
For GUACCGUUGGCGCAAUGGUAACGCAUCUCCCUCCUAAGGAGAAGACUGCGGGUUCGAGUCCCGUACGGAACG [U3A U13C G25A] the value was 0.67; for GUACCGUUGGCGUAAUGGUAACGCGUCCGCCUCCUAAGGAGAAGACUGCGGGUUCGAGUCCCGUACGGAACG [U3A U28C C29G], at most 0.5.
Turning to GUACCGUUGGCGUAAUGGUAACGCGUCUCCCUCAUAAGGAGAAGACUGCGGGUUCGAGUCCCGUACGGGACG [U3A C34A A69G], the yeast fitness is at most 0.5.
For GUACCGUUGGCGUAAUGGUAACGCGUCUCGUUCCUAAGGAGAAGACUGCGGGUUCGAGUCCCGUACGGAACG [U3A C30G C31U] the value was at most 0.5; for GUACCGUUGGCGUAAUGGUAACGCGUCUCCCUCCUAAGCAGAAGGCUGCAGGUUCGAGUCCCGUACGGAACG [U3A G39C A45G G50A], at most 0.5; for GUACCGUUGGCGUAAUGGUAACGCGUCUCCCUUCUAAGGAGAAAACUGCGGGUUCGAGUCCCGUACGGAACG [U3A C33U G44A], at most 0.5.
Take GUACCGUUGGCGUAAUGGUAACACGUCUCCCACCUAAGGAGAAGACUGCGGGUUCGAGUCCCGUACGGAACG [U3A G23A U32A]: the yeast fitness is at most 0.5.
The result for GUACCCUUGGCGUAAUGGUAACGCGUCUCCCUCCUAAGGAGAAGACUGCGGGUUCGAGUCCCGUACGGAACG [U3A G6C] reads 0.662.
For GUACCGUUGGCCUACUGGAAACGCGUCUCCCUCUUAAGGAGAAGACUGAGGGUUCGAGUCCCGUACAGAACG [U3A G12C A15C U19A C34U C49A G67A], the yeast fitness was at most 0.5.
In the case of GUACCGUUGGCGUAAUGGAAACGCGUCUCCCUCCUAAGGAGAAGACUGCGGGUUCGAGUCCUGUACGGAACG [U3A U19A C62U], the yeast fitness came to 0.776.
Consider GUACCGUUGGCGUAAUGGAAACGCGUCUCCCUCCUAAGGAGAAGACUGCGGGUUCGAGUCUCGUACGGAUCG [U3A U19A C61U A70U], for which the yeast fitness worked out at 0.551.
Take GUACCGUUGGCGUAAUGGUAACGCGUCUCCCUCCUAAGGAGAAGAUUGCGGGUUCGAGUCCCGUACGGAACG [U3A C46U]: the yeast fitness is 1.
For the variant GUACCGUUGGCGUAAUGGUAACGCGGCUCCCUCCUAAGGAGAAGACUGCGGGUUCGAGUCCCGUACGGAACG [U3A U26G], the yeast fitness stood at 0.781.
For GUACCGUUGGCGUAAUGGUAACGCGUCUCCGUCCUAAGGAGAAGACUGCGGGUUCGAGUCCCGUACGGAACG [U3A C31G] the value was 0.845.
The result for GUACCGCUGGCGUAAUGGUAACGCGUCUCCCUCCUAAGGAGAAGACUGCGGGUUCGAGUCCCGUACGGAACG [U3A U7C] reads 0.839.
Regarding GUACCAUUGGCGUAAAGGUAACGGGUCUCCCUCCUAUGGAGAAGACUGUGGGUUCGAGUCCCGUACAGAACG [U3A G6A U16A C24G A37U C49U G67A], the yeast fitness was at most 0.5.
Consider GUACCGUUGGCGUAAUGGUAACGCGUUUCCCUCCUAGGGACAAGACUGCGGGUUCGAGUCCCGCACGGACCG [U3A C27U A37G G41C U64C A70C], for which the yeast fitness was at most 0.5.
GUACCCUUGGCGUAAUGGUAACGCGUCUCCCUCCUAAGGAGAAGACUGCGGGUUGGAGUCCCGUACGGAACG [U3A G6C C55G]: the yeast fitness was at most 0.5.
Take GUACCGUUGGCGUAAUGGUAACGCGUCUCCCUCCUAAGGAGAAGACUACGGGUUCGUGUCCCGUACGGAACG [U3A G48A A57U]: the yeast fitness was 0.591.
For the variant GUACCGUUGGCGUAAUGGUAACGCGUCUCUCUCCUAAGGAGAAGACUGCGGGUACGAGUCCCGUACGGAACG [U3A C30U U54A], the yeast fitness was at most 0.5.
As for GUACCGUUCGCGUAAUGGUAACGCGUCUCCCUCCUAAGGAGAAGAGUGCGGGUUCGAGUCCCGUACGGAACG [U3A G9C C46G], the yeast fitness came to 0.533.
In the case of GUACCGUUGGCGUAAUGGUAACGCAGCUCCCUCCUAAGGAGAAGACUGCGGGUUCGAGUCCCGUACGGAACG [U3A G25A U26G], the yeast fitness came to 0.535.
Regarding GUACCGUUGGCGUAAAGGUAAUGCGUCUCCCUCCUCAUGAGAAGACUCCGGGUUCGAGUCCCGUACGGAACG [U3A U16A C22U A36C G38U G48C], the yeast fitness was at most 0.5.
In the case of GUACCGUUGGCGUAAUGGUAACGCGUCUCCCUGCUAAGGAGAGGACUGCGGGUUCGAAUCCCGUACAGUACG [U3A C33G A43G G58A G67A A69U], the yeast fitness was at most 0.5.
GUACCGUUGGCCUAAUGGUAACGGGUCUCCCUCCUAAGGAGAAGACUGCGGGUUCGAGUCCCGUACGGAACG [U3A G12C C24G]: the yeast fitness was at most 0.5.
For the variant GUACCGUUGGCGUAAUGGUAACGCGUGGCCCUCCUUAGGAGAAGUCUGGGGGUUCGAGUCCCGUACGGAACG [U3A C27G U28G A36U A45U C49G], the yeast fitness was found to be 0.662.
The result for GUACCGGUGGCGUUAUGGUAACGCAUCUCCCUCCUAAGGACAAGAUUGCGGGUUCGAGCCACGUACGGAACG [U3A U7G A14U G25A G41C C46U U59C C61A] reads at most 0.5; that for GUACCGUUGGCGUAAUGGUAACGCGUCUCCCUCCUAAAGAGAAGACUGCGGGUUCGAGUCCCGUACGGAACG [U3A G38A], 0.787; that for GUACCGUUGCCGUAAUGGUAACGCGUCUCCCUCCUAAGGAGAAGACUGCGGGUUCGGGUCCCGUAUGGAACG [U3A G10C A57G C66U], at most 0.5.
For the variant GUACCGUUGGCGUAAUGGUAACGCGUCUCUCUCCUAAGGAGAAGACUGCGGGUUCGAGUCCCGUACGGAACG [U3A C30U], the yeast fitness was 0.822.
GUACCGUUGGCGUAAUGGUAACGCGUCUCCCUCCUAAGGACAAGACUGCGGGUUCGAGUCCCGUAAGGAACG [U3A G41C C66A]: the yeast fitness is 0.527.
For GUACCGUUGGCGUAAUGGUAACGCGUCUCCCUCCUAACGACAAGACUGCGGGUUCGAGUCCCGUGCGGAACG [U3A G38C G41C A65G], the yeast fitness is 0.78.
The result for GUACCGAUGGCGUAAUGGUAACGCGUCUCCCUCCUAAGGAGACGACUGCGGGUUCAAGUCCCGUACGGAACG [U3A U7A A43C G56A] reads at most 0.5; that for GUACCGUUGGCGUAAUAGUAAUGCGUCUCCCUCCUAAGGAGAAGGCUGCGGGUUCGAGUCCCGUACGGAACG [U3A G17A C22U A45G], at most 0.5.
